≈ marks a conversion by molar mass, not a printed value.
Experiments:
[1] = target: T1, Prostaglandin E2 receptor EP3 subtype (Homo sapiens, UniProt P43115); assay: Displacement of [3H]-PGE2 from human EP3 expressed in Chem-1 cell membranes incubated for 2 hrs by TopCount scintillation plate reader analysis; design: species or system Membrane
T1 sequence (P43115 whole entry): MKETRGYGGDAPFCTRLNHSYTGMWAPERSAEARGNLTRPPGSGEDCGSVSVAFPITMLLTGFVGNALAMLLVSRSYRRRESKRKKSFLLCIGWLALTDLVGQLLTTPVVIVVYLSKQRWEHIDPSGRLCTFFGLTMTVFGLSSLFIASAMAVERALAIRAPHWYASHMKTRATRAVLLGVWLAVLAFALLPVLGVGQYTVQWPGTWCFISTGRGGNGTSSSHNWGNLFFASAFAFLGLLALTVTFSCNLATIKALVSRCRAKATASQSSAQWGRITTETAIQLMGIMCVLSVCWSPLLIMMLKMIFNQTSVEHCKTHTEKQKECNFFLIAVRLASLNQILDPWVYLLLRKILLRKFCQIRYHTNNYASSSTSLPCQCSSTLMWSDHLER

[2] = target: T1, Prostaglandin E2 receptor EP3 subtype; assay: Antagonist activity at human EP3 expressed in CHO cells assessed as suppression of sulprostone-induced inhibition of forskolin induced cAMP production measured after 30 mins by HTR-FRET assay; assay type: functional, cell-based
[3] = Metabolic stability in human liver microsomes assessed as intrinsic clearance half life; assay type: ADME, Microsome
[4] = Metabolic stability in rat liver microsomes assessed as intrinsic clearance half life; assay type: ADME, Microsome
[5] = Kinetic solubility of compound in PBS buffer; assay type: physicochemical; settings: read-out: Kinetic_solubility
[6] = Kinetic solubility of compound at pH 2; assay type: physicochemical; settings: buffer, read-out: Kinetic_solubility
[7] = Apparent permeability across apical to basolateral side in dog MDCK cells; assay type: ADME, cell-based, Canis lupus familiaris
[8] = Cmax in Sprague-Dawley rat at 10 mg/kg, po measured up to 24 hrs by LC-MS/MS analysis; assay type: ADME, organism-based; design: route oral, dose 10 mg/kg, time <=24; settings: in vivo
Procedure, shortened: (§1)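 Sprague-Dawley rats, n = 3 per route, sampled over 24 h. Full PK: iv 2 mg/kg in 20% HPbCD with po 10 mg/kg given either in 0.5% HPMC or in 20% HPbCD, depending on study. Fast PK: po only, 10 mg/kg in 0.5% HPMC.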

[9] = AUClast in Sprague-Dawley rat at 10 mg/kg, po measured up to 24 hrs by LC-MS/MS analysis; assay type: ADME, organism-based; design: route oral, dose 10 mg/kg, time <=24; settings: in vivo; procedure, shortened: as §1

Row | SMILES | Ki [1] [nM] | IC50 [2] [nM] | half-life [3] [h] | half-life [4] [h] | solubility kinetic [5] [µM] | solubility kinetic [6] [µM] | Papp A→B [7] [×10⁻⁶ cm/s] | Cmax [8] [µg/mL] | AUC(0-t) at 24 h [9] [µg·h/mL]
1 | CC(C)C(/C=C1\SC(=O)NC1=O)c1ccc(-c2ccc3cccc(F)c3c2)[nH]c1=O (configuration not stated) |  |  | > 3 | 2.62 | 25.6 (≈ 10.8 µg/mL) | 4.8 (≈ 2.03 µg/mL) | 15.4 |  | 
2 | O=C1NC(=O)/C(=C/C(c2ccc(-c3ccc4cccc(F)c4c3)[nH]c2=O)C2CCCCC2)O1 (configuration not stated) |  |  | 1.09 | 2.39 |  |  |  |  | 
3 | O=C1NC(=O)/C(=C/C(c2ccccc2)c2ccc(-c3ccc4cccc(F)c4c3)[nH]c2=O)O1 (configuration not stated) |  |  | 2.1 | > 3 | 32.8 (≈ 14.4 µg/mL) | 15.4 (≈ 6.78 µg/mL) |  |  | 
4 | O=C1NC(=O)/C(=C/C(Cc2ccccc2)c2ccc(-c3ccc4cccc(F)c4c3)[nH]c2=O)O1 (configuration not stated) |  |  | 1.3 | 2.96 | 9.1 (≈ 4.14 µg/mL) | 0.9 (≈ 0.409 µg/mL) |  |  | 
5 | CCn1nc(C)c2ccc(-c3ccc(C(/C=C4\OC(=O)NC4=O)(CC)CC)c(=O)[nH]3)cc21 | 270 | 18000 |  |  |  |  |  |  | 
6 | Cc1cc(C(/C=C2\OC(=O)NC2=O)C(C)C)c(=O)[nH]c1-c1ccc2cccc(F)c2c1 (configuration not stated) |  |  | > 3 | > 3 | 35.7 (≈ 15 µg/mL) | 39.4 (≈ 16.6 µg/mL) |  |  | 
7 | CC(C)C1(c2ccc(-c3ccc4ccccc4c3)[nH]c2=O)OC(O)=NC1=O (configuration not stated) |  | 68 |  |  |  |  |  |  | 
8 | CCC(/C=C1\OC(=O)NC1=O)(CC)c1ccc(-c2ccc3c(c2)OC(C)(C)CC3)[nH]c1=O | 2600 | > 20000 |  |  |  |  |  |  | 
9 | CC(C)C(/C=C1\OC(=O)NC1=O)c1cc(Cl)c(-c2ccc3cccc(F)c3c2)[nH]c1=O (configuration not stated) |  |  | > 3 | > 3 | 21.5 (≈ 9.48 µg/mL) | 3.2 (≈ 1.41 µg/mL) |  |  | 
10 | CCC(/C=C1\OC(=O)NC1=O)(CC)c1ccc(-c2ccc3cccc(F)c3c2)[nH]c1=O |  |  | 0.948 | > 3 | 32.6 (≈ 13.7 µg/mL) | 13.5 (≈ 5.68 µg/mL) |  | 58.1 | 327
11 | CC(C)[C@H](/C=C1\OC(=O)NC1=O)c1ccc(-c2ccc3cccc(F)c3c2)[nH]c1=O |  |  | > 3 | > 3 | 25.4 (≈ 10.3 µg/mL) | 10.8 (≈ 4.39 µg/mL) |  |  | 
12 | CCC(/C=C1\OC(=O)NC1=O)(CC)c1ccc(-c2ccc3cccc(C(F)(F)F)c3c2)[nH]c1=O |  |  | 0.353 | 1.09 |  |  |  |  | 
13 | O=C1NC(=O)/C(=C/C(c2ccc(-c3ccc4cccc(F)c4c3)[nH]c2=O)C2CC2)O1 (configuration not stated) |  |  | 1.98 | > 3 | 30.8 (≈ 12.5 µg/mL) | 3.85 (≈ 1.56 µg/mL) |  |  | 
14 | CC(C)/C(=C1/OC(=O)NC1=O)c1ccc(-c2ccc3cccc(F)c3c2)[nH]c1=O | 140 | 1300 | > 3 | > 3 |  |  |  |  | 

Further lines, results first:

Row | Ki [1] [nM] | IC50 [2] [nM] | half-life [3] [h] | half-life [4] [h] | solubility kinetic [5] [µM] | solubility kinetic [6] [µM] | Papp A→B [7] [×10⁻⁶ cm/s] | Cmax [8] [µg/mL] | AUC(0-t) at 24 h [9] [µg·h/mL] | SMILES
15 | 27 | 92 | > 3 | 1.93 | 31.6 (≈ 12.5 µg/mL) | 5.4 (≈ 2.13 µg/mL) | 9.14 |  |  | CC(C)[C@@H](c1ccc(-c2ccc3cccc(F)c3c2)[nH]c1=O)[C@H]1OC(=O)NC1=O (relative stereo)
16 |  |  | 0.375 | 0.263 | 17.9 (≈ 7.29 µg/mL) | 13.6 (≈ 5.54 µg/mL) |  |  |  | CC(C)C(c1ccc(-c2ccc3cccc(F)c3c2)[nH]c1=O)C1C(=O)NC(=O)N1C (configuration not stated)
17 |  |  | > 3 | 1.08 | 34.8 (≈ 14.6 µg/mL) | 8.3 (≈ 3.48 µg/mL) | 14.1 |  |  | CC(C)C(/C=C1/C(=O)NC(=O)N1C)c1ccc(-c2ccc3cccc(F)c3c2)[nH]c1=O (configuration not stated)
18 |  |  | 1.87 | 0.76 | 20.1 (≈ 8.25 µg/mL) | 11.3 (≈ 4.64 µg/mL) | 26.3 |  |  | CC(C)C(c1ccc(-c2ccc3cccc(F)c3c2)[nH]c1=O)C1SC(=O)NC1=O (configuration not stated)
19 |  |  | 1.24 | 0.77 | 23.9 (≈ 10.1 µg/mL) | 12.2 (≈ 5.18 µg/mL) | 25.5 |  |  | CC(C)[C@@H](C[C@H]1SC(=O)NC1=O)c1ccc(-c2ccc3cccc(F)c3c2)[nH]c1=O (relative stereo)
20 |  |  | 1.59 | 0.35 | 12.3 (≈ 5.01 µg/mL) | 13 (≈ 5.3 µg/mL) | 17.1 |  |  | CC(C)C(CC1NC(=O)NC1=O)c1ccc(-c2ccc3cccc(F)c3c2)[nH]c1=O (configuration not stated)
21 |  |  | > 3 | > 3 | 26.4 (≈ 10.7 µg/mL) | 4.62 (≈ 1.88 µg/mL) |  |  |  | CC(C)[C@@H](/C=C1\OC(=O)NC1=O)c1ccc(-c2ccc3cccc(F)c3c2)[nH]c1=O
22 |  |  | 0.578 | 0.145 | 10.6 (≈ 4.17 µg/mL) | 5.8 (≈ 2.28 µg/mL) |  |  |  | CC(C)C(c1ccc(-c2ccc3cccc(F)c3c2)[nH]c1=O)C1NC(=O)NC1=O (configuration not stated)

Source: ChEMBL document CHEMBL4680377, “Discovery of a Novel Series of Pyridone-Based EP3 Antagonists for the Treatment of Type 2 Diabetes” (ACS Med Chem Lett, 2021)
